From ChEMBL document CHEMBL4732059, “Structure-guided modification of isoxazole-type FXR agonists: Identification of a potent and orally bioavailable FXR modulator” (Eur J Med Chem, 2021)
The source made the active and inactive calls. The calls are words filed in the database; no cut-off is given here.

Assays:
[1] = target: T1, Bile acid receptor (Homo sapiens) (UniProt Q96RI1); assay: Agonist activity at human FXR in HepG2 cells assessed as nuclear translocation at 1 uM for 16 hrs by immunofluorescence analysis; assay type: cell-based; details: filed as agonist
T1 sequence (whole entry): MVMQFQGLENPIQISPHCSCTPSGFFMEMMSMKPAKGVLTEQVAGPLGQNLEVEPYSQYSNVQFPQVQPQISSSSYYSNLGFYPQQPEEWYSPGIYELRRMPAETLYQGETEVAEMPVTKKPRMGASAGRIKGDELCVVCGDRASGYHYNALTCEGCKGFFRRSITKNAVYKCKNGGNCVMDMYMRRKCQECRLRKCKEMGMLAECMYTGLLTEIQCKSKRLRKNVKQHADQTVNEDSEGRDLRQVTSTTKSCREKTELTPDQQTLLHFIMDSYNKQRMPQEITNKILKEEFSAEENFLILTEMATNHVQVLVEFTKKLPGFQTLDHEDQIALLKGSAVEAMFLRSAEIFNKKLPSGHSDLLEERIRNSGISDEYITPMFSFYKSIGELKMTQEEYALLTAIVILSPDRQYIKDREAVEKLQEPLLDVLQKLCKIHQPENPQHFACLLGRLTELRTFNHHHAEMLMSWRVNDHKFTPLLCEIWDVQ

[2] = test system: HepG2; assay: Cytotoxicity against human HepG2 cells assessed as cell viability upto 40 uM after 48 hrs by MTT assay; assay type: cell-based; details: hepg2, 48 h
Summary of the method: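 HepG2 cells in DMEM/10% FBS seeded at 1×10⁵/mL and grown 24 h, then exposed to 0.1, 1, 10, 40 and 80 µM for 48 h. MTT (5 mg/mL stock) added for 4 h at 37 °C in the dark, formazan dissolved in DMSO, absorbance read at 490 nm; mean ± SD, n = 3.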

[3] = Half life in C57BL/6J mouse at 20 mg/kg, po measured upto 24 hrs by LC-MS analysis; assay type: ADME, organism-based; details: in vivo
Summary of the method: (§1)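 Male C57BL/6J mice (22–24 g, n = 5), single oral dose 20 mg/kg in 0.5% CMC-Na PBS. Plasma sampled at 0.25, 0.5, 1, 2, 4, 8, 12 and 24 h, centrifuged, and supernatant analysed by LC-MS/MS in positive ion mode. Parameters from noncompartmental analysis; mean ± SD, n = 5.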

[4] = AUC (0 to t) in C57BL/6J mouse at 20 mg/kg, po measured upto 24 hrs by LC-MS analysis; assay type: ADME, organism-based; set-up: route oral, dose 20 mg/kg, time <=24; details: in vivo; summary of the method: as §1
[5] = Cmax in C57BL/6J mouse at 20 mg/kg, po measured upto 24 hrs by LC-MS analysis; assay type: ADME, organism-based; set-up: route oral, dose 20 mg/kg, time <=24; details: in vivo; summary of the method: as §1
[6] = test system: HepG2; assay: Upregulation of FXR level in human HepG2 cells at 1 to 10 uM for 16 hrs by Western blot analysis; assay type: functional, cell-based; details: dose 1-10 µM
Summary of the method: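 HepG2 cells treated for 16 h, washed, lysed on ice and centrifuged; protein quantified by BCA. Equal protein run on 12% SDS-PAGE and transferred to PVDF. Probed overnight at 4 °C with anti-FXR, […], anti-CYP7A1 or anti-BSEP antibody, then HRP secondary 1 h at 37 °C; ECL detection.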

[7] = Tmax in C57BL/6J mouse at 20 mg/kg, po measured upto 24 hrs by LC-MS analysis; assay type: ADME, organism-based; details: in vivo; summary of the method: as §1

| SMILES | Activity [1] | Activity [2] | half-life [3] | AUC(0-t) at 24 h [4] | Cmax [5] | Activity [6] | Tmax [7] |
| --- | --- | --- | --- | --- | --- | --- | --- |
| CC(C)c1onc(-c2c(Cl)cccc2Cl)c1COc1ccc(/C=C/c2cccc(C(=O)O)c2)c(Cl)c1 | Active | Non-Toxic | – | – | – | – | – |
| O=C(O)c1cccc(NC(=O)N2CCC(OCc3c(-c4ccccc4OC(F)(F)F)noc3C3CC3)CC2)c1 | – | Non-Toxic | 636 min | 36100 ng·h/mL | 2350 ng/mL | Active | 4.8 h |
